Screening data: PubChem, several laboratories
The list is not random: actives were taken first. Their share in the collection is about 2.8%.
Arbovirus inh: blocks arbovirus infection; arbovirus infection cell-based antiviral screen; inhibition, % at 10 µM; 200,000 compounds, 0.37% hits; AID 1251; in the data active = inhibition above about 30%
Mcl1 Bid PPI: disrupts binding of human Mcl-1 to Bid peptide. TR-FRET Mcl-1/Bid-Dy647 peptide binding, 1536-well. AID 1021. Q07820. 220,000 compounds, 0.97% hits. inhibition, % at 21.7 µM;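 active = compounds that cut the binding signal by more than half at the single screening dose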;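 note: His-tagged Mcl-1 with europium anti-His antibody binding Bid BH3 peptide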
Target sequence (Q07820 whole entry, looked up): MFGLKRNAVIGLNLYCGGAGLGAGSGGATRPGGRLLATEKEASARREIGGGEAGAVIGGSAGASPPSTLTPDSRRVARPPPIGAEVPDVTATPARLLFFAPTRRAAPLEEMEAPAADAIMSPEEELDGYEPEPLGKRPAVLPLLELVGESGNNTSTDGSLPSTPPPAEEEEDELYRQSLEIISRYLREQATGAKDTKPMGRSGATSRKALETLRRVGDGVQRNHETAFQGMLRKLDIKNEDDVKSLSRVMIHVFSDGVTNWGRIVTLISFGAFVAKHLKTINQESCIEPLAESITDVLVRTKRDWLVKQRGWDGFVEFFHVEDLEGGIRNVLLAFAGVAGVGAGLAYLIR
Calpain2 inh: inhibitors of pig calpain II. purified calpain II, fluorogenic peptide substrate, 30 min. inhibition, % at 16 µM. 220,000 compounds, 0.37% hits;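 active = inhibition above about 50%, limit read from the data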
Bim-Mcl-1: inhibitors of Bim-Mcl-1 interaction, human; Q07820; Bead-based flow cytometry, Bim peptide-Mcl-1 binding; 190,000 compounds, 0.1% hits; inhibition, % at 10 µM; in the data active = inhibition above about 40%
Mcl1 Noxa PPI: disrupts binding of human Mcl-1 to Noxa peptide; TR-FRET Mcl-1/Noxa peptide binding, 2 h; inhibition, % at 21.7 µM; 220,000 compounds, 1.5% hits; AID 1022;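 active = compounds that cut the protein-peptide binding signal by more than 50% relative to plate controls in a single-dose test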;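 note: His-tagged Mcl-1 with rhodamine Noxa BH3 peptide and terbium anti-His antibody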
Biofilm kill mix: mixture kills Candida albicans biofilm cells | C. albicans biofilm persisters + clotrimazole, fluorescence viability; primary screen in compound mixtures of four per well | inhibition, % at 7.6 µM | 120,000 compounds, 0.02% hits;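 active = inhibition above 30.3% in the primary screen of four-compound pools, then above 30% when the compound was retested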;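 note: compounds exposed to preformed 24 h biofilms for 48 h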
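Assay system: C. albicans biofilms / Medium: RPMI/MOPS medium, pH 7.0 / Schedule: biofilm formation 24 h, compound exposure 48 h, 37 °C / Measured by: Alamar Blue fluorescence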
Numbers stand for hits; n = inactive; x = no result given.

SMILES | Arbovirus inh | Mcl1 Bid PPI | Calpain2 inh | Bim-Mcl-1 | Mcl1 Noxa PPI | Biofilm kill mix
CNC(=S)Nc1sc2c(c1C(=O)OC)CCC2 | n | n | n | n | 75.0 | n
Cc1cc(C)c2nc(SCC(=O)NCC3CCCO3)c(C#N)cc2c1 (stereo not drawn) | n | n | n | n | n | n
Cn1c(N)c(C(=O)Nc2ccc(-c3ccccc3)cc2)sc1=S | x | n | n | x | n | n
CN(C)c1ccc(/C=C2/NC(=O)NC2=O)cc1 | n | n | n | n | n | n
CCOc1ccc(-c2ccc(/C=C3/C(=N)N4C=CSC4=NC3=O)o2)c([N+](=O)[O-])c1 | n | 89 | n | n | 129 | n
O=C(OCc1cc(=O)n2c(n1)sc1ccccc12)c1cccc(O)c1 | n | n | n | n | 67 | n
CCOc1ccc(-n2c(SCC(=O)Nc3ccccc3C)n[nH]c2=O)cc1 | n | 65 | n | n | n | x
Cc1ccc(N(C(=O)c2csnn2)C(C(=O)NC(C)(C)C)c2cccnc2)cc1 (stereo not drawn) | n | n | n | n | n | n
C#CCOCCOCCOCCNc1nc(N2CCN(C(=O)C([C@@H](C)CC)n3cc(C(N)CC(C)C)nn3)CC2)nc(N2CCN(C(=O)[C@H](CCC(=O)O)n3cc(C(N)CC(C)C)nn3)CC2)n1 (stereo partly drawn) | n | n | n | n | n | n
O=C(NCCCN1CCOCC1)C(=O)NCc1ccco1 | n | n | n | n | n | n
O=C(CCCCCCN1C(=O)c2ccccc2C1=O)N1CCC(c2ccccc2)C1 (stereo not drawn) | n | n | 53 | n | n | n
COc1cc(/C=C2\SC(=O)NC2=O)ccc1Oc1ccc([N+](=O)[O-])cc1[N+](=O)[O-] | n | n | n | n | 86.8 | n
COc1cc(OC)c(OC)cc1CN1CCc2ccccc2C1 | n | 55.1 | n | n | n | x
CCOC(=O)C1CCN(c2c(NCCCN3CCN(Cc4ccccc4)CC3)c(=O)c2=O)CC1 | n | 52 | n | n | n | x
COc1ccc(/C=N/NC(=O)CN2CCSCC2)c(OC)c1 | n | n | n | n | 60.2 | n
N[C@@H](CO)c1nnc([C@H](Cc2ccc(O)cc2)NC(=O)C2CCNCC2)o1 | n | n | n | n | n | n
COc1ccc(NC(=O)NCCCN2CCN(c3ccccc3F)CC2)cc1 | x | n | n | x | 56 | n
Cc1cc2ncn(/N=C/c3ccc([N+](=O)[O-])s3)c2cc1C | n | n | n | n | 87 | n
COc1cc2c(cc1NC(=O)CCCN1C(=O)CCC1=O)oc1ccccc12 | n | n | n | n | n | x
COc1cccc(/C=C/C(=O)c2ccc(NC3=NCCCS3)cc2)c1 | n | n | n | n | 57 | n
Oc1ccc(/C=N/Nc2ccnc3cc(Cl)ccc23)cc1O | x | n | n | x | 95.5 | n
COc1cc2c(cc1OC)C(C)N(C(=S)NC(=O)c1ccccc1)CC2 (stereo not drawn) | n | n | n | n | n | n
CCc1ccc(/C=N/NC(=O)C(=O)NCCCN2CCOCC2)cc1 | n | n | n | n | n | n
NC(=S)c1cc2cc(Cl)ccc2oc1=O | x | n | n | x | n | n
COC(=O)CCC(=O)OC1(C)C(=O)C=C2C=C3CCCN3C=C2C1=O (stereo not drawn) | x | n | n | x | 54 | n
SMILES | Arbovirus inh | Mcl1 Bid PPI | Calpain2 inh | Bim-Mcl-1 | Mcl1 Noxa PPI | Biofilm kill mix
Clc1cccc(N/N=C/c2ccc(N3CCOCC3)s2)c1 | n | n | n | n | 87 | n
COc1ccc(N=c2oc3c(OC)cccc3cc2C(=O)NCc2ccco2)c(OC)c1 | n | 65.2 | n | n | n | x
CCOC(=O)c1csc(NC(=O)CC2CCCC2)n1 | 30.2 | n | n | n | n | n
CCCCc1c(O)nc(SCC(=O)c2ccccc2)n(-c2ccccc2)c1=O | x | n | n | x | n | n
Cc1ccc(OCC(=O)NC(=S)Nc2cccc(NC(=O)c3ccc(Cl)cc3Cl)c2)cc1 | n | 63 | n | n | n | n
COC(=O)c1sccc1NC(=O)c1cc(C)on1 | n | 63 | n | n | n | x
CS(=O)(=O)C1=NSC2=NC(=O)/C(=C\c3cccn3-c3ccccc3Cl)C(=N)N21 | 51 | n | n | n | 89 | n
COc1ccc(NC(=O)NCCCN2CCN(c3cc(C)ccc3C)CC2)cc1 | n | n | n | n | 55 | x
S=c1[nH]nc(C2CCCCC2)n1/N=C/c1ccccn1 | n | n | n | n | n | n
N#Cc1sc2nc(-c3ccccc3)cc(-c3ccco3)c2c1N | n | 74.2 | n | n | 101.8 | x
CCc1ccc(-n2cccc2/C=C2/C(=N)N3C(=NC2=O)SN=C3S(C)(=O)=O)cc1 | n | n | n | n | 94 | n
CN1CCN(c2ccc(-c3ccnn3C(=O)Nc3cccc(C(F)(F)F)c3)cc2)CC1 | n | n | n | n | n | n
CC(=O)Nc1ccc(N=Nc2c(C)[nH]n(C(N)=S)c2=O)cc1 | n | n | n | n | n | n
NC1CCCCC1N=Cc1c(O)n(CCc2ccc(F)cc2)c(=O)[nH]c1=O (stereo not drawn) | n | x | x | n | x | x
O=[N+]([O-])c1cc(S(=O)(=O)N2CCCCC2)ccc1NCCCN1CCOCC1 | n | n | n | n | 53.6 | n
CC(C)(C)c1ccccc1NC(=S)NC1CCCCC1 | n | n | n | n | n | n
COc1ccc(F)cc1S(=O)(=O)Nc1cccc(C(=O)O)c1 | n | n | n | n | n | n
Nc1[nH]n(-c2ccccc2)c(=O)c1N=Nc1ccc2ncsc2c1 | x | n | n | x | 63 | n
O=C(COC(=O)c1ccc(S(=O)(=O)N2CCCC2)cc1)Nc1ccc(N2CCOCC2)cc1 | n | n | n | n | n | n
Nc1ccnn1Cc1ccncc1 | n | n | n | n | n | n
CCOC(=O)N1CCN(Cc2cc(Cl)c3cccnc3c2O)CC1 | n | n | n | n | n | n
Cc1ccc(/C=N/Nc2cc(C)nc(NCc3ccccc3)n2)cc1 | x | n | n | x | n | n
COc1cccc(-n2c(C)cc(/C=C3/C(=N)N4C(=NC3=O)SN=C4S(C)(=O)=O)c2C)c1 | 40 | n | n | n | n | n
O=c1nc(-c2ccccc2)n(-c2ccccc2)[nH]1 | n | n | n | n | n | n
Cc1cccc(NC2=C(NC(=O)c3ccccc3)C(=O)c3ccccc3C2=O)c1 | n | n | n | n | 94 | n
SMILES | Arbovirus inh | Mcl1 Bid PPI | Calpain2 inh | Bim-Mcl-1 | Mcl1 Noxa PPI | Biofilm kill mix
CC(C)c1ccc(/C=C(/C#N)c2nnc(NC(=O)c3ccccc3)s2)cc1 | n | n | n | n | n | n
COc1ccccc1Nc1nc(-c2sc(NC(=O)c3ccc([N+](=O)[O-])cc3)nc2C)cs1 | n | n | n | n | 86.1 | x
CN(C(=O)CSc1ncnc2sccc12)c1c(N)n(Cc2ccccc2)c(=O)[nH]c1=O | x | n | n | x | n | n
Cc1cccc(N2C(=O)C3C4C=CC(C5CC45)C3C2=O)n1 (stereo not drawn) | x | n | n | x | n | n
CC(C)=C(NC(=O)c1ccccc1)C(=O)Nc1cccc(C(=O)O)c1 | n | n | n | n | n | n
Cc1cc2ncn(CC3CC3(Cl)Cl)c2cc1C (stereo not drawn) | n | n | n | n | n | n
